Key:
[1] = Inhibition of wild type HCV NS5B polymerase assessed as incorporation of [alpha32P]UTP into newly synthesized RNA by liquid scintillation counting; design: species or system Hepacivirus hominis
In short: (§1)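 De novo RNA synthesis by NS5B lacking 21 C-terminal residues, in 50 mM HEPES pH 7.5 with 5 mM MgCl2 and 2 mM DTT at 27°C. Template was unprimed minus-IRES RNA, 2.8 μg each of enzyme and template. CTP 10 μM, ATP and GTP 100 μM; 32P-UTP and inhibitor were varied. Aliquots were quenched with EDTA/NaCl/citrate.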

[2] = target: RNA-directed RNA polymerase (Hepacivirus hominis, UniProt O39930, S282T); assay: Inhibition of HCV NS5B polymerase S282T mutant assessed as incorporation of [alpha32P]UTP into newly synthesized RNA by liquid scintillation counting
In short: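 S282T NS5B (C-terminal Δ21, E. coli-expressed) de novo RNA synthesis on an unprimed minus-IRES template at 27°C in 50 mM HEPES pH 7.5 with 5 mM MgCl2 and 2 mM DTT. CTP, ATP and GTP were fixed at 10, 100 and 100 μM, and 32P-UTP and inhibitor were varied. Timed aliquots were quenched with EDTA/NaCl/citrate stop solution. Steady-state competitive inhibition gave the Ki.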

Hepatitis C virus [3] = assay: Antiviral activity against wild type HCV infected in human HuH7 cells assessed as inhibition of viral RNA replication after 4 days by replicon assay in absence of DCTD inhibitor zedularine; format: functional, Hepacivirus hominis; conditions: Huh-7, 96 h
In short: (§2)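 Clone A Huh-7 replicon cells at 1,500 cells/well, without G418. Threefold serial compound dilutions were given with or without 100 μM zebularine, for 4 days at 37°C in 5% CO2. Replicon RNA was quantified by single-step multiplex RT-PCR, and activity was taken as ΔCT relative to the no-drug control.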

Hepatitis C virus [4] = assay: Antiviral activity against HCV harboring NS5B polymerase S282T mutation infected in human HuH7 cells assessed as inhibition of viral RNA replication after 4 days by replicon assay in absence of DCTD inhibitor zedularine; format: functional, Hepacivirus hominis; conditions: Huh-7, 96 h
In short: (§3)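 Huh-7 clone A subgenomic replicon cells carrying NS5B S282T (selected by serial passage with 2′-C-methyladenosine) were seeded at 1,500 cells/well without G418. Threefold compound dilutions were added alone or with 100 μM zebularine, followed by 4 days at 37°C, 5% CO2. Replicon RNA was quantified by single-step multiplex RT-PCR, and activity was taken as ΔCT versus the no-drug control to give EC90.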

Hepatitis C virus [5] = assay: Antiviral activity against wild type HCV infected in human HuH7 cells assessed as inhibition of viral RNA replication after 4 days by replicon assay in presence of 100 uM DCTD inhibitor zedularine; format: functional, Hepacivirus hominis; conditions: Huh-7, 96 h; in short: as §2
Hepatitis C virus [6] = assay: Antiviral activity against HCV harboring NS5B polymerase S282T mutation infected in human HuH7 cells assessed as inhibition of viral RNA replication after 4 days by replicon assay in presence of 100 uM DCTD inhibitor zedularine; format: functional, Hepacivirus hominis; conditions: Huh-7, 96 h; in short: as §3
Hepatitis C virus [7] = assay: Ratio of EC90 for wild type HCV in viral replicon RNA-containing human HuH7 cells in absence of zedularine to EC90 wild type HCV in viral replicon RNA-containing human HuH7 cells in presence of zedularine; format: functional, Hepacivirus hominis, Huh-7; in short: as §2
Hepatocyte [8] = assay: Metabolic stability in human hepatocytes assessed as PSI-6130 triphosphate half life at 2 uM
[9] = Drug metabolism in HCV subgenomic replicon RNA-containing human HuH7 cells assessed as PSI-6130 nucleotide monophosphate level per 10 '6 cells at 5 uM after 48 hrs by HPLC analysis in absence of DCTD inhibitor zedularine; format: ADME, cell-based; conditions: huh-7, 48 h
In short: (§4)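 Clone A Huh-7 replicon cells were grown overnight in DMEM with 10% FBS. They were then exposed to 5 μM [3H]PSI-6130 with 0, 50 or 100 μM zebularine for 48 h at 37°C. Cells were washed, trypsinized, counted and extracted in cold 60% methanol. Nucleotides were separated by SAX HPLC (0–100% buffer B over 90 min) with radiometric flow detection.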

[10] = Drug metabolism in HCV subgenomic replicon RNA-containing human HuH7 cells assessed as PSI-6130 nucleotide monophosphate level per 10 '6 cells at 5 uM after 48 hrs by HPLC analysis in presence of 50 uM DCTD inhibitor zedularine; format: ADME, cell-based; conditions: huh-7, 48 h; in short: as §4
[11] = Drug metabolism in HCV subgenomic replicon RNA-containing human HuH7 cells assessed as PSI-6130 nucleotide monophosphate level per 10 '6 cells at 5 uM after 48 hrs by HPLC analysis in presence of 100 uM DCTD inhibitor zedularine; format: ADME, cell-based; conditions: huh-7, 48 h; in short: as §4
[12] = Drug metabolism in HCV subgenomic replicon RNA-containing human HuH7 cells assessed as PSI-6130 nucleotide diphosphate level per 10 '6 cells at 5 uM after 48 hrs by HPLC analysis in absence of DCTD inhibitor zedularine; format: ADME, cell-based; conditions: huh-7, 48 h; in short: as §4
[13] = Drug metabolism in HCV subgenomic replicon RNA-containing human HuH7 cells assessed as PSI-6130 nucleotide diphosphate level per 10 '6 cells at 5 uM after 48 hrs by HPLC analysis in presence of 50 uM DCTD inhibitor zedularine; format: ADME, cell-based; conditions: huh-7, 48 h; in short: as §4
[14] = Drug metabolism in HCV subgenomic replicon RNA-containing human HuH7 cells assessed as PSI-6130 nucleotide diphosphate level per 10 '6 cells at 5 uM after 48 hrs by HPLC analysis in presence of 100 uM DCTD inhibitor zedularine; format: ADME, cell-based; conditions: huh-7, 48 h; in short: as §4
[15] = Drug metabolism in HCV subgenomic replicon RNA-containing human HuH7 cells assessed as PSI-6130 nucleotide triphosphate level per 10 '6 cells at 5 uM after 48 hrs by HPLC analysis in absence of DCTD inhibitor zedularine; format: ADME, cell-based; conditions: huh-7, 48 h; in short: as §4
[16] = Drug metabolism in HCV subgenomic replicon RNA-containing human HuH7 cells assessed as PSI-6130 nucleotide triphosphate level per 10 '6 cells at 5 uM after 48 hrs by HPLC analysis in presence of 50 uM DCTD inhibitor zedularine; format: ADME, cell-based; conditions: huh-7, 48 h; in short: as §4
[17] = Drug metabolism in HCV subgenomic replicon RNA-containing human HuH7 cells assessed as PSI-6130 nucleotide triphosphate level per 10 '6 cells at 5 uM after 48 hrs by HPLC analysis in presence of 100 uM DCTD inhibitor zedularine; format: ADME, cell-based; conditions: huh-7, 48 h; in short: as §4
[18] = Drug metabolism in HCV subgenomic replicon RNA-containing human HuH7 cells assessed as RO2433 nucleotide monophosphate level per 10 '6 cells at 5 uM after 48 hrs by HPLC analysis in absence of DCTD inhibitor zedularine; format: ADME, cell-based; conditions: huh-7, 48 h; in short: as §4
[19] = Drug metabolism in HCV subgenomic replicon RNA-containing human HuH7 cells assessed as RO2433 nucleotide monophosphate level per 10 '6 cells at 5 uM after 48 hrs by HPLC analysis in presence of 50 uM DCTD inhibitor zedularine; format: ADME, cell-based; conditions: huh-7, 48 h; in short: as §4
[20] = Drug metabolism in HCV subgenomic replicon RNA-containing human HuH7 cells assessed as RO2433 nucleotide monophosphate level per 10 '6 cells at 5 uM after 48 hrs by HPLC analysis in presence of 100 uM DCTD inhibitor zedularine; format: ADME, cell-based; conditions: huh-7, 48 h; in short: as §4
[21] = Drug metabolism in HCV subgenomic replicon RNA-containing human HuH7 cells assessed as RO2433 nucleotide diphosphate level per 10 '6 cells at 5 uM after 48 hrs by HPLC analysis in absence of DCTD inhibitor zedularine; format: ADME, cell-based; conditions: huh-7, 48 h; in short: as §4
[22] = Drug metabolism in HCV subgenomic replicon RNA-containing human HuH7 cells assessed as RO2433 nucleotide diphosphate level per 10 '6 cells at 5 uM after 48 hrs by HPLC analysis in presence of 50 uM DCTD inhibitor zedularine; format: ADME, cell-based; conditions: huh-7, 48 h; in short: as §4
[23] = Drug metabolism in HCV subgenomic replicon RNA-containing human HuH7 cells assessed as RO2433 nucleotide diphosphate level at 5 uM after 48 hrs by HPLC analysis in presence of 100 uM DCTD inhibitor zedularine; format: ADME, cell-based; conditions: huh-7, 48 h; in short: as §4
[24] = Drug metabolism in HCV subgenomic replicon RNA-containing human HuH7 cells assessed as RO2433 nucleotide triphosphate level per 10 '6 cells at 5 uM after 48 hrs by HPLC analysis in absence of DCTD inhibitor zedularine; format: ADME, cell-based; conditions: huh-7, 48 h; in short: as §4
[25] = Drug metabolism in HCV subgenomic replicon RNA-containing human HuH7 cells assessed as RO2433 nucleotide triphosphate level per 10 '6 cells at 5 uM after 48 hrs by HPLC analysis in presence of 50 uM DCTD inhibitor zedularine; format: ADME, cell-based; conditions: huh-7, 48 h; in short: as §4
[26] = Drug metabolism in HCV subgenomic replicon RNA-containing human HuH7 cells assessed as RO2433 nucleotide triphosphate level per 10 '6 cells at 5 uM after 48 hrs by HPLC analysis in presence of 100 uM DCTD inhibitor zedularine; format: ADME, cell-based; conditions: huh-7, 48 h; in short: as §4
Hepatitis C virus [27] = assay: Antiviral activity against wild type HCV infected in human HuH7 cells assessed as inhibition of viral RNA replication after 4 days by replicon assay; format: functional, Hepacivirus hominis; conditions: Huh-7, 96 h
In short: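 Wild-type HCV subgenomic replicon Huh-7 cells (clone A) were plated at 1,500 cells/well in G418-free medium with threefold serial compound dilutions and incubated for 4 days at 37°C, 5% CO2. Replicon RNA was extracted and measured by single-step multiplex RT-PCR. Activity was calculated as the CT shift from the no-drug control, with EC90 derived.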

[28] = Cytotoxicity against HCV subgenomic replicon RNA-containing human HuH7 cells at > 400 uM; format: cell-based; conditions: huh-7
[29] = Activity of wild type HCV NS5B polymerase; design: species or system Hepacivirus hominis; in short: as §1
Hepatocyte [30] = assay: Metabolic stability in human hepatocytes assessed as RO2433 triphosphate half life at 2 uM
Hepatocyte [31] = assay: Metabolic stability in human hepatocytes assessed as RO2433 triphosphate half life at 2 uM; format: ADME, cell-based, Liver

RNA-directed RNA polymerase, sequence (O39930 entry or part of it S282T): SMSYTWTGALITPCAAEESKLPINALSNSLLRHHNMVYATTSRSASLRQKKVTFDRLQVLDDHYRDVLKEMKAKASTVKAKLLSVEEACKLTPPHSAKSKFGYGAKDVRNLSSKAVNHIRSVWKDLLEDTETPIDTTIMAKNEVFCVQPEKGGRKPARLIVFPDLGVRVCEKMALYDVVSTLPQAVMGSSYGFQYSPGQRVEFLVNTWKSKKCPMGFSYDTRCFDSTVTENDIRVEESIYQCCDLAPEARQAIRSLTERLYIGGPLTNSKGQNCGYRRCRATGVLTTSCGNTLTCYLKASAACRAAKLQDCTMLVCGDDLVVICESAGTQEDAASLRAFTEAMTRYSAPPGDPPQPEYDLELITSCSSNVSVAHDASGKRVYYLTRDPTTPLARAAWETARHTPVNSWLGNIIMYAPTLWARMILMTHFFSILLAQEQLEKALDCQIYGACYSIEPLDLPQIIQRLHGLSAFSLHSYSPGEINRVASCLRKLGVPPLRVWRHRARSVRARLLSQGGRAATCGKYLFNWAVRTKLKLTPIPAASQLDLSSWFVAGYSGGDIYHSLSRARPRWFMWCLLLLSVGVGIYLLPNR

C[C@@]1(F)[C@H](O)[C@@H](COP(=O)(O)OP(=O)(O)OP(=O)(O)O)O[C@H]1n1ccc(N)nc1=O [PSI-6130-TP]
Ki [1]: 59 nM | Ki [2]: 0.31 µM

COC(=O)[C@H](C)NP(=O)(OC[C@H]1O[C@@H](n2ccc(=O)[nH]c2=O)[C@](C)(F)[C@@H]1O)Oc1ccccc1 (stereo partly specified)
EC90 (Hepatitis C virus [3]): 1.6 µM | EC90 (Hepatitis C virus [4]): 34.7 µM

C[C@@]1(F)[C@H](O)[C@@H](CO)O[C@H]1n1ccc(N)nc1=O
EC90 (Hepatitis C virus [3]): 4.9 µM | EC90 (Hepatitis C virus [4]): 23.8 µM | EC90 (Hepatitis C virus [5]): 2100 nM | EC90 (Hepatitis C virus [6]): 8.9 µM | Ratio (Hepatitis C virus [7]): 2.3 | t1/2 (Hepatocyte [8]): 4.7 h

O=c1ncccn1[C@@H]1O[C@H](CO)[C@@H](O)[C@H]1O [ZEBULARINE]
Activity [9]: 0.65 pmol | Activity [10]: 1.04 pmol | Activity [11]: 1.26 pmol | Activity [12]: 3.3 pmol | Activity [13]: 5.48 pmol | Activity [14]: 6.61 pmol | Activity [15]: 11.53 pmol | Activity [16]: 28.62 pmol | Activity [17]: 31.74 pmol | Activity [18]: 0.79 pmol | Activity [19]: 0.27 pmol | Activity [20]: 0.22 pmol | Activity [21]: 4.79 pmol | Activity [22]: 1.33 pmol | Activity [23]: 0.88 pmol | Activity [24]: 11.51 pmol | Activity [25]: 5.62 pmol | Activity [26]: 3.53 pmol | EC90 (Hepatitis C virus [27]): > 400 µM | Activity [28]: 50%

C[C@@]1(F)[C@H](O)[C@@H](COP(=O)(O)OP(=O)(O)OP(=O)(O)O)O[C@H]1n1ccc(=O)[nH]c1=O [GS-461203]
Km [29]: 68 nM | Ki [1]: 420 nM | Ki [2]: 22 µM | t1/2 (Hepatocyte [30]): 38 h

C[C@@]1(F)[C@H](O)[C@@H](CO)O[C@H]1n1ccc(=O)[nH]c1=O
EC90 (Hepatitis C virus [3]): > 100 µM | Activity (Hepatocyte [31]): Not Active
